The source made the active and inactive calls. No cut-off for these calls is given here.

Data set [1] has as its system RAW264.7. Briefly: Antiinflammatory activity against mouse RAW264.7 cells assessed as downregulation of LPS-stimulated COX2 protein expression at 10 uM pretreated for 1 hrs followed by LPS addition and measured after 24 hrs by Western blot analysis. Type of data set: functional, cell-based. A digest of the protocol:
(§1)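 RAW264.7 macrophages (DMEM, 10% heat-inactivated FBS, 37 °C, 5% CO2) pretreated with compound, then cultured with or without LPS 1 µg/mL for 24 h. Lysates in buffer with protease/phosphatase inhibitors, BCA-normalised, 10% SDS-PAGE, PVDF transfer, milk/TBS-T block, primary antibody overnight at 4 °C, HRP anti-rabbit secondary, chemiluminescence. Dexamethasone 10 µM positive control; mean ± SD of three independent experiments.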

Data set [2] deals with RAW264.7. Briefly: Antiinflammatory activity against mouse RAW264.7 cells assessed as downregulation of LPS-stimulated iNOS protein expression at 10 uM pretreated for 1 hrs followed by LPS addition and measured after 24 hrs by Western blot analysis. Type of data set: functional, cell-based. A digest of the protocol:
as §1

For data set [3], the target named is T1, Prostaglandin G/H synthase 1 (Ovis aries) (UniProt P05979).
T1 sequence (whole entry): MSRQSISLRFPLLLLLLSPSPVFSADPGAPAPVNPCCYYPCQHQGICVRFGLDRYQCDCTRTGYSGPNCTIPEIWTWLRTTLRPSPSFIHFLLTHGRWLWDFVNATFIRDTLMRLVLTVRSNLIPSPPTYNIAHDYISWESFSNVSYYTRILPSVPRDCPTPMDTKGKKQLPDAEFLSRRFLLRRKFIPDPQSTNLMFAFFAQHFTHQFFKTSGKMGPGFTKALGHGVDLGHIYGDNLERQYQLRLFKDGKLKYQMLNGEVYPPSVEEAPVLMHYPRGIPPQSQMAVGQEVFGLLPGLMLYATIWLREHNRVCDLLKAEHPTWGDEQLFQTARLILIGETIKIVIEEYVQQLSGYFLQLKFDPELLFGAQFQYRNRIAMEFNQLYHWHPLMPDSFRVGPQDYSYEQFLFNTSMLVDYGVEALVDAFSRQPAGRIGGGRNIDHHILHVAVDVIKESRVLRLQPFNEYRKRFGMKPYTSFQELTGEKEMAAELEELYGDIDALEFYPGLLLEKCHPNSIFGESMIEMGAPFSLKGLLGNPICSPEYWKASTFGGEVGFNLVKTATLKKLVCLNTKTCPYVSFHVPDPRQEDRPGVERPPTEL
Briefly: Inhibition of ovine COX1 at 30 uM using arachidonic acid as substrate pretreated for 5 mins followed by substrate addition and measured after 2 mins by fluorescence based enzyme immunoassay.

Data set [4] concerns the target T2, Prostaglandin G/H synthase 2 (Homo sapiens) (UniProt P35354).
T2 sequence (whole entry): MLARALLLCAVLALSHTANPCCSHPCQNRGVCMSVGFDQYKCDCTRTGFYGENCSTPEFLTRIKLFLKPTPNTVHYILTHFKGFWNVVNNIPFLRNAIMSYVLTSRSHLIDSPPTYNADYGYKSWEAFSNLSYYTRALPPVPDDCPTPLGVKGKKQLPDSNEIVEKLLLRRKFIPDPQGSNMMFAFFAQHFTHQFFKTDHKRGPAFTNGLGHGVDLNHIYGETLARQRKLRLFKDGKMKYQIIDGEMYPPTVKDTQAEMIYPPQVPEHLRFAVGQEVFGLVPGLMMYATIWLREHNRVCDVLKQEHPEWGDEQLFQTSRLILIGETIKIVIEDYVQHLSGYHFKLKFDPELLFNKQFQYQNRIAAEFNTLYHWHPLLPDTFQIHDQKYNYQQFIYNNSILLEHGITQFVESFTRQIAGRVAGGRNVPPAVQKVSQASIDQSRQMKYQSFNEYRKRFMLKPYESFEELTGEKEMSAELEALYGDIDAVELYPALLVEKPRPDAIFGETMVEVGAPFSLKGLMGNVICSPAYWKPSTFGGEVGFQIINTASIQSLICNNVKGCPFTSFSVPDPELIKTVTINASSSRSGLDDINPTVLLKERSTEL
Briefly: Inhibition of recombinant human COX2 at 30 uM using arachidonic acid as substrate pretreated for 5 mins followed by substrate addition and measured after 2 mins by fluorescence based enzyme immunoassay.

In data set [5] the test system is RAW264.7. Briefly: Antiinflammatory activity against mouse RAW264.7 cells assessed as downregulation of LPS-stimulated iNOS protein expression at 20 uM pretreated for 1 hrs followed by LPS addition and measured after 24 hrs by Western blot analysis. Type of data set: functional, cell-based. The essentials:
(§2)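 Cells treated at various concentrations, then cultured with or without LPS (1 µg/mL) for 24 h; dexamethasone 10 µM as positive control. Lysates taken in buffer with protease/phosphatase inhibitors and protein quantified by BCA. Equal protein run on 10% SDS-PAGE, transferred to PVDF, blocked in TBS-T/5% milk, then primary antibodies overnight at 4°C and HRP anti-rabbit secondary. Mean ± SD, n=3.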

The test system of the next data set is L929. Nature of the data set: Cytotoxicity against mouse L929 cells assessed as reduction in cell viability up to 50 uM incubated of WST assay. The data set is classed as cell-based. A digest of the protocol: (§3)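 Cells seeded at 1.0×10^4 cells/well, grown 12 h in DMEM with 10% FBS, then exposed 24 h to 10, 25 or 50 μM; medium-only controls. WST reagent added for 1 h at 37°C and absorbance read at 450 nm. Cells in exponential phase.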

In data set [6] the test system is RAW264.7. Briefly: Cytotoxicity against mouse RAW264.7 cells assessed as reduction in cell viability up to 50 uM incubated of WST assay. Type of data set: cell-based. The essentials: as §3
Data set [7] relates to RAW264.7. Briefly: Antiinflammatory activity against mouse RAW264.7 cells assessed as inhibition of LPS-stimulated NO production pretreated for 1 hrs followed by LPS addition and measured after 24 hrs by Griess reagent based assay. Type of data set: functional, cell-based. A digest of the protocol:
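RAW264.7 cells at about 1×10^4 cells/well, grown 12 h. Pretreated 1 h at 2.5, 5 or 10 μM, then LPS 25 ng/mL for 24 h. Supernatant mixed 1:1 with Griess reagent for 15 min at 37°C in the dark, A520 read. Nitrite quantified against 0–100 μM sodium nitrite standards.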

The subject of data set [8] is RAW264.7. Nature of the data set: Antiinflammatory activity against mouse RAW264.7 cells assessed as downregulation of LPS-stimulated COX2 protein expression pretreated for 1 hrs followed by LPS addition and measured after 24 hrs by Western blot analysis. Type of data set: functional, cell-based. A digest of the protocol:
as §2

Data set [9] has as its target T3, I-kappa-B kinase (Mus musculus) (UniProt Q60680+O88351+O88522). Nature of the data set: Inhibition of LPS-stimulated IKK phosphorylation in mouse RAW264.7 cells at 5 to 20 uM pretreated for 1 hrs followed by LPS addition and measured after 30 mins by Western blot analysis. Type of data set: cell-based.
Data set [10] has as its target T4, Prostaglandin G/H synthase 2 (Mus musculus) (UniProt Q05769).
T4 sequence (whole entry): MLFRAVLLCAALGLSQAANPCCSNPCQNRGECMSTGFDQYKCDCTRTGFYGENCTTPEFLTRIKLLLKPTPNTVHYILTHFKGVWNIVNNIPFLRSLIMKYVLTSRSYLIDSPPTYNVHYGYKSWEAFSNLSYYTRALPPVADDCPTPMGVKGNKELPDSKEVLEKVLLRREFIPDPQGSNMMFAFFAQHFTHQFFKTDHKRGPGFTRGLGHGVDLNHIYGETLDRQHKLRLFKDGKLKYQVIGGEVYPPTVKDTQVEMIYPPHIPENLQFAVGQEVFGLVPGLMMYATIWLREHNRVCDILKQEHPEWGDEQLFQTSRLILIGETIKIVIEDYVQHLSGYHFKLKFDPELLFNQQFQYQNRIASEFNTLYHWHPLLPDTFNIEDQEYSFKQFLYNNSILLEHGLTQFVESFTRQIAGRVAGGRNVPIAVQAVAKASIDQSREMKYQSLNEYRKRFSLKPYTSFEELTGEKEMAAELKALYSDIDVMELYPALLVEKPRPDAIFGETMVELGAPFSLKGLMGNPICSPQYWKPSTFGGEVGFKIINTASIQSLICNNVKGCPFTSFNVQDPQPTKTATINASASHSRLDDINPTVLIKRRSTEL
Briefly: Inhibition of COX2 in mouse RAW264.7 cells assessed as decrease in LPS-stimulated PGE2 production pretreated for 1 hrs followed by LPS addition and measured after 24 hrs by sandwich ELISA. Type of data set: cell-based. A digest of the protocol: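 RAW264.7 cells at about 1×10^4 cells/well, grown 12 h. Pretreated 1 h at 2.5, 5 or 10 μM, then stimulated with LPS 100 ng/mL for 24 h. PGE2 in the medium measured by PGE2 express ELISA, absorbance at 415 nm. Representative of three independent experiments.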

Data set [11] deals with RAW264.7. Briefly: Antiinflammatory activity against mouse RAW264.7 cells assessed as decrease in LPS-stimulated IL6 production pretreated for 1 hrs followed by LPS addition and measured after 24 hrs by sandwich ELISA. Type of data set: functional, cell-based. The essentials: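 RAW264.7 cells seeded at about 1×10^4 cells/well and grown 12 h. Pretreated 1 h with 2.5, 5 or 10 μM, then LPS 100 ng/mL added: 24 h for IL-6, 3 h for TNF-α. Cytokines in the medium quantified by sandwich ELISA, A450. Representative of three independent experiments.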

In data set [12] the test system is RAW264.7. Briefly: Antiinflammatory activity against mouse RAW264.7 cells assessed as reduction in LPS-stimulated ROS production pretreated for 1 hrs followed by LPS addition and measured after 24 hrs by DCFH-DA dye based fluorescence assay. Type of data set: functional, cell-based. A digest of the protocol: (§4)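 RAW264.7 cells at about 1×10^4 cells/well, grown 12 h, pretreated 1 h, then LPS 1 μg/mL for 24 h. Loaded with DCFH-DA at 100 μM final in FBS-free medium, 30 min at 37°C. After washing, fluorescence read at Ex 485/Em 520 nm on a plate reader; confocal imaging done in parallel dishes.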

The target in data set [13] is T3, I-kappa-B kinase (Mus musculus). Nature of the data set: Inhibition of LPS-stimulated IKK phosphorylation in mouse RAW264.7 cells assessed as decrease in IkappaBalpha phosphorylation level at 5 to 20 uM pretreated for 1 hrs followed by LPS addition and measured after 30 mins by Western blot analysis. The data set is classed as cell-based.
Data set [14] deals with RAW264.7. Briefly: Antiinflammatory activity against mouse RAW264.7 cells assessed as downregulation of LPS-stimulated COX2 protein expression at 20 uM pretreated for 1 hrs followed by LPS addition and measured after 24 hrs by Western blot analysis. The data set is classed as functional, cell-based. A digest of the protocol: as §2
Data set [15] concerns RAW264.7. Nature of the data set: Antiinflammatory activity against mouse RAW264.7 cells assessed as reduction in LPS-stimulated ROS production at 20 uM pretreated for 1 hrs followed by LPS addition and measured after 24 hrs by DCFH-DA dye based fluorescence assay. The data set is classed as functional, cell-based. A digest of the protocol:
as §4

A short description of data set [16]: Cytotoxicity against rat Ac2F cells assessed as reduction in cell viability up to 50 uM incubated of WST assay. The data set is classed as cell-based. A digest of the protocol:
as §3

The target of data set [17] is Transcription factor p65 (Mus musculus) (UniProt Q04207). Briefly: Inhibition of LPS-induced NFkappaB p65 nuclear translocation in mouse RAW264.7 cells at 20 uM preincubated for 1 hrs followed by LPS-stimulation and measured after 24 hrs by DAPI staining based confocal microscopic method. The data set is classed as cell-based.
Transcription factor p65 (Mus musculus), sequence (Q04207 whole entry): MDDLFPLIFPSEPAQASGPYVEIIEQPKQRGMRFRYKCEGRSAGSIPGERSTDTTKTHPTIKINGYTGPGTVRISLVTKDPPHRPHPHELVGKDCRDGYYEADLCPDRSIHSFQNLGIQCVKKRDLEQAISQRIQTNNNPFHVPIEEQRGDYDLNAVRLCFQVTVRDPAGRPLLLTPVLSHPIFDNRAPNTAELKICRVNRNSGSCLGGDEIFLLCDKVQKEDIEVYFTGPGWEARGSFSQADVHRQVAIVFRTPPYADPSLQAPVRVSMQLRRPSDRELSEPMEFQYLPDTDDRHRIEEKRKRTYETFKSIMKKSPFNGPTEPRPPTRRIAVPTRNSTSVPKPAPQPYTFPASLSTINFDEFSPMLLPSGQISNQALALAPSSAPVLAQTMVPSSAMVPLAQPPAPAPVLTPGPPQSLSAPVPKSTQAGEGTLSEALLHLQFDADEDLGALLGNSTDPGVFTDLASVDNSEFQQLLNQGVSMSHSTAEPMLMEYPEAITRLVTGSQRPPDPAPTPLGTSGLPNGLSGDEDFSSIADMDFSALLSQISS
Data set [18] concerns RAW264.7. Nature of the data set: Antiinflammatory activity against mouse RAW264.7 cells assessed as decrease in LPS-stimulated TNFalpha production pretreated for 1 hrs followed by LPS addition and measured after 24 hrs by sandwich ELISA. Type of data set: functional, cell-based.
Data set [19] has as its target Transcription factor p65 (Mus musculus) (UniProt Q04207). Briefly: Inhibition of LPS-stimulated NFkappaB p65 nuclear translocation in mouse RAW264.7 cells retreated for 1 hrs followed by LPS addition and measured after 30 mins by Western blot analysis. The data set is classed as cell-based.
Data set [20] concerns RAW264.7. Nature of the data set: Antiinflammatory activity against mouse RAW264.7 cells assessed as downregulation of LPS-stimulated iNOS protein expression pretreated for 1 hrs followed by LPS addition and measured after 24 hrs by Western blot analysis. The data set is classed as functional, cell-based. A digest of the protocol:
as §2

As to `C[C@@H]1C[C@H]2[C@@H]3CCC4=CC(=O)C=C[C@]4(C)[C@@]3(F)[C@@H](O)C[C@]2(C)[C@@]1(O)C(=O)CO`, the result with RAW264.7 [1] and with RAW264.7 [2] was Active.

In the case of `O=C(N/N=C/c1ccco1)c1cn(Cc2ccc(Cl)cc2)c2ccccc12`, the inhibition result in data set [3] and in [4] was “Active” throughout.

In the case of `N#Cc1ccc(/C=N/NC(=O)c2cn(Cc3ccc(Cl)cc3)c3ccccc23)cc1`, the result with RAW264.7 [5], in the data set on RAW264.7 [14] and in the data set on RAW264.7 [15] was Active. The Activity result was “Non-Toxic” in the data set on L929; “Non-Toxic” in the data set on RAW264.7 [6]; “Dose-dependent effect” in the data set with RAW264.7 [8]; “Dose-dependent effect” in the data set with RAW264.7 [11]; “Dose-dependent effect” in the data set with RAW264.7 [12]; “Non-Toxic” in [16]. For the same compound, the Activity result in the data set on RAW264.7 [18] and in the data set with RAW264.7 [20] was “Dose-dependent effect” in each case. The inhibition entry (in the data set with RAW264.7 [7]; in data set [19]) was “Dose-dependent effect” each time. The inhibition result in data set [3], in [9], in data set [10], in data set [13], in data set [17] and in data set [4] was “Active” each time.

For the compound `CCCCC/C=N/NC(=O)c1cn(Cc2ccc(Cl)cc2)c2ccccc12`, the inhibition result in data set [3] and in [4] was “Active” throughout.

For the compound `O=C(O)Cc1ccccc1Nc1c(Cl)cccc1Cl`, the result with RAW264.7 [15] was Active.

The values are drawn from ChEMBL document CHEMBL4406809, “Design of balanced COX inhibitors based on anti-inflammatory and/or COX-2 inhibitory ascidian metabolites” (Eur J Med Chem, 2019).
